Assay results published in article PMC9594912 (International Journal of Nanomedicine, 2022).

Tests used:
[1] = test system: UC induced by DSS; test: DSS colitis: histological examination of colon; format: in vivo, Balb/c mice; conditions: SASP 500 mg/kg; Pae-Lips-H 400 mg/kg
In short: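 Male Balb/c mice (10 weeks, n = 6/group) given 3% (w/v) DSS in drinking water for 7 days. Dosed by gavage twice daily, suspended in 0.5% CMC-Na. Distal colon (~2 cm) fixed in 10% formaldehyde and HE-stained. Scored for mucosal inflammation severity, lesion extent and crypt damage.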

[2] = target: T1, BCRP (Rattus norvegicus, UniProt Q80W57); test: SPIP with BCRP inhibitor reserpine; format: in vivo, rats; conditions: Res 50 μmol/L; increase taken to indicate a substrate of BCRP
T1 sequence (Q80W57 1-657): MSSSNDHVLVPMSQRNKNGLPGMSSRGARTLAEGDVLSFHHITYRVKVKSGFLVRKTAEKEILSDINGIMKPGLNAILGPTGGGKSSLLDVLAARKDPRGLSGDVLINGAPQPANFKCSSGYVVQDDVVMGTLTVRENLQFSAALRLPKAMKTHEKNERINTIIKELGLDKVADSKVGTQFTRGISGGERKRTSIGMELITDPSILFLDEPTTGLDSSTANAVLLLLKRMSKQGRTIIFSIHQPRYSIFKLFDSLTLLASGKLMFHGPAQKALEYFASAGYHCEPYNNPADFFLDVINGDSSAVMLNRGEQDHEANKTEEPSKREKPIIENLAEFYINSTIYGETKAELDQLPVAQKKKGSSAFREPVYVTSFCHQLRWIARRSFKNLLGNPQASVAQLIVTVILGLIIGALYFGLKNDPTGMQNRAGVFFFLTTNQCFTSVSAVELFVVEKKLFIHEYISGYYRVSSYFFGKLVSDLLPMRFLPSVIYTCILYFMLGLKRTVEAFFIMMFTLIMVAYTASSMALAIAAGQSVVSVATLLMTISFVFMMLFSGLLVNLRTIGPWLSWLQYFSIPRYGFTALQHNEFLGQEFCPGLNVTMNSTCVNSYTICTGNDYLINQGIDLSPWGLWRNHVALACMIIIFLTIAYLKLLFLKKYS

[3] = test system: P-gp; test: SPIP with P-gp inhibitor verapamil; conditions: Ver 100 μmol/L; increase taken to indicate a substrate of P-gp
[4] = test system: Caco-2 cells; test: Caco-2 cell viability, MTT assay; format: cell-based, human
In short: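 Caco-2 cells seeded at 10,000/well in 96-well plates and grown 24 h at 37°C, 5% CO2. Exposed to increasing concentrations of free or liposomal test compound for 4 h, with α-MEM as negative control. Then 0.5% MTT added for 4 h at 37°C, formazan dissolved in DMSO, A490 read. Viability expressed as percent of control.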

[5] = test system: intestinal segments (duodenum, jejunum, ileum and colon); test: In situ single-pass intestinal perfusion; format: in vivo, rats; conditions: 125, 250, 500 μg/mL; taken to indicate passive diffusion
[6] = target: P-gp (Homo sapiens, UniProt P08183); test: Caco-2 transport with P-gp inhibitor Ver; format: in vitro ADME; conditions: Ver 100 μmol/L; increase taken to indicate a substrate of P-gp
In short: (§1)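 Bidirectional transport across 21-day Caco-2 monolayers (TEER >300 Ω·cm2) in pH 7.4 HBSS. Free or liposomal test compound at 2.5, 5, 10 μg/mL, with efflux inhibitor added: verapamil 100 μmol/L (P-gp), indomethacin 200 μmol/L (MRP2) or reserpine 50 μmol/L (BCRP). Receiver sampled at 30–180 min with replacement. Triplicate runs; Papp from ΔQ/Δt, area and C0.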

[7] = Transport study in Caco-2 cell monolayer; format: in vitro ADME; conditions: human, Caco-2, pH 7.4
In short: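 Caco-2 cells grown in α-MEM with 20% FBS, 1% NEAA, 4 mM glutamine and pen/strep. Seeded on transwells and cultured 21 days; monolayers with TEER >300 Ω·cm2 used. In pH 7.4 HBSS, free or liposomal test compound (2.5, 5, 10 μg/mL) added apically (A→B) or basolaterally (B→A). Receiver sampled at 30–180 min with replacement. Triplicate runs; Papp from ΔQ/Δt, area and C0; efflux ratio derived.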

[8] = target: MRP2 (Rattus norvegicus, UniProt Q63120); test: SPIP with MRP2 inhibitor indomethacin; format: in vivo, rats; conditions: Indo 200 μmol/L; increase taken to indicate a substrate of MRP2
[9] = target: T2, BCRP (Homo sapiens, UniProt Q9UNQ0); test: Caco-2 transport with BCRP inhibitor Res; format: in vitro ADME; conditions: Res 50 μmol/L; increase taken to indicate a substrate of BCRP
T2 sequence (Q9UNQ0 1-655): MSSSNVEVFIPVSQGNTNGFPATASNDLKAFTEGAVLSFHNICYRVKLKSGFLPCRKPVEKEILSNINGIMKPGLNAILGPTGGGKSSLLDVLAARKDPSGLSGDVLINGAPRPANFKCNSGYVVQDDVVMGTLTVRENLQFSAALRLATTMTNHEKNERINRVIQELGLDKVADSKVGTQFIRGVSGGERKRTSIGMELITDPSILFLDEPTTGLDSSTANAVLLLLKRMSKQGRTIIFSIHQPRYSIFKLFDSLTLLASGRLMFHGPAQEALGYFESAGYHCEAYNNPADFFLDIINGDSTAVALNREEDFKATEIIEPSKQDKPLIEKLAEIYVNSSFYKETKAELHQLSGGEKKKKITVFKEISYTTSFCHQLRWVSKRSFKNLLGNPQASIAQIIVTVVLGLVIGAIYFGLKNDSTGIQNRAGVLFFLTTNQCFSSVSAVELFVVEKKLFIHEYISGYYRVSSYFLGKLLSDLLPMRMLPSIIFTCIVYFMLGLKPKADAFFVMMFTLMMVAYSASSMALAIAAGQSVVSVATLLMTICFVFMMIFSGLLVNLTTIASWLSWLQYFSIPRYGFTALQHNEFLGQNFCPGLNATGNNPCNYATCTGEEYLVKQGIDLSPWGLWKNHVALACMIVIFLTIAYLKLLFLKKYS
In short: as §1

[10] = In vitro drug release; format: physicochemical; conditions: PBS (pH 7.4), 24 hours, 37°C
In short: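 Dialysis bags holding 2 mL of free suspension or liposomes with equal drug content. Immersed in 60 mL PBS pH 7.4, SGF or SIF, each with 0.5% Tween-80, shaken at 37°C, 100 rpm. 1 mL withdrawn at intervals and replaced with fresh medium. Drug quantified by HPLC (C18, methanol:water 80:20, 254 nm). Cumulative release % calculated with sampling correction, then fitted to kinetic models.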

[11] = target: MRP2 (Homo sapiens, UniProt Q92887); test: Caco-2 transport with MRP2 inhibitor Indo; format: in vitro ADME; conditions: Indo 200 μmol/L; increase taken to indicate a substrate of MRP2
In short: as §1

[12] = RAW264.7 cell viability, MTT assay; format: cell-based; conditions: mouse, RAW 264.7 macrophages
In short: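 Log-phase RAW264.7 macrophages seeded at 10,000/well in 96-well plates and grown 24 h. Treated for 24 h with graded concentrations of free or liposomal test compound, 6 replicate wells per group. Then 0.5% MTT added for 4 h, formazan dissolved in DMSO, absorbance read at 490 nm.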

[13] = test system: RAW264.7 macrophages stimulated by LPS; test: NO release and ELISA of TNF-α, IL-6 and IL-10 in LPS-stimulated RAW264.7; format: cell-based, mouse; conditions: LPS 1 µg/mL, paeonol 5 μg/mL, Pae-Lips 2.5, 5, 10 μg/mL
In short: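 RAW264.7 cells (DMEM, 20% FBS, 37°C, 5% CO2) seeded at 15,000/well and grown 24 h. Pretreated 2 h with free test compound (5 μg/mL final) or liposomes (2.5, 5, 10 μg/mL final). Then stimulated with LPS 1 µg/mL final (unstimulated control kept) for 20 h. Supernatant NO measured by kit; IL-6, TNF-α and IL-10 by ELISA.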

Chain of P-gp (Homo sapiens, UniProt P08183) (P08183 whole entry): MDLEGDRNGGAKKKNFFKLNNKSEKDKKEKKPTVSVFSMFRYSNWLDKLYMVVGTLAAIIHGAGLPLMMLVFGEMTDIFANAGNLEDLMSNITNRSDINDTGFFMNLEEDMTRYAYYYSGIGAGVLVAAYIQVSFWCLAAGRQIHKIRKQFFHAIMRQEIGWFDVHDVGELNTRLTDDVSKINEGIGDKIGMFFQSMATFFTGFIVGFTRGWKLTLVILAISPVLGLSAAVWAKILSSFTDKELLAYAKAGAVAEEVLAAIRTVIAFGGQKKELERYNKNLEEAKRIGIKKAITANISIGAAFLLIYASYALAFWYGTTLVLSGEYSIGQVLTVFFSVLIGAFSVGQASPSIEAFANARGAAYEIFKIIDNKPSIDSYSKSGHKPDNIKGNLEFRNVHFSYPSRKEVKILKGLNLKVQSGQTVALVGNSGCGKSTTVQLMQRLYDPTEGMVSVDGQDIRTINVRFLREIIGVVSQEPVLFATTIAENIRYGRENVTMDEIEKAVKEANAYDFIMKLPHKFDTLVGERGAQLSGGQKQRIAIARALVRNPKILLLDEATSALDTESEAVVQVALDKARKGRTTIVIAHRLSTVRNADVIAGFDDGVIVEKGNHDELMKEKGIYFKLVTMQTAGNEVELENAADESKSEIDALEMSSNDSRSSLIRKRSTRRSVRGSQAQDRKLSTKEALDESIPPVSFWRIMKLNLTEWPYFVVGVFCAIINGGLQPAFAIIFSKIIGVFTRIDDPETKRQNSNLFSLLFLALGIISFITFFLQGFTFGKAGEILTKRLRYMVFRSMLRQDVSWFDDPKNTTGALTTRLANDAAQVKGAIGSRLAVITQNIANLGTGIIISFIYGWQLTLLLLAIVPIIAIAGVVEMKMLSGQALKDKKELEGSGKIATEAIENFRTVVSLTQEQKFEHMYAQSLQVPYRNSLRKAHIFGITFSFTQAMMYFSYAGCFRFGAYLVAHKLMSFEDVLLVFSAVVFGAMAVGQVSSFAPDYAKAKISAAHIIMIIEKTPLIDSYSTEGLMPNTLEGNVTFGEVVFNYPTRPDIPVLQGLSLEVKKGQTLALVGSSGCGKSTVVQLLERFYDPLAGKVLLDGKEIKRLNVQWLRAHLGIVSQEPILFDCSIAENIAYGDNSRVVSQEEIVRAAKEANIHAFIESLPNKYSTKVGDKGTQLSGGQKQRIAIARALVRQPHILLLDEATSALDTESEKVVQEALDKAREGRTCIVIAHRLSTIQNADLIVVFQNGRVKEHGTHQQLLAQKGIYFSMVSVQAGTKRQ
Chain of MRP2 (Rattus norvegicus, UniProt Q63120) (Q63120 whole entry): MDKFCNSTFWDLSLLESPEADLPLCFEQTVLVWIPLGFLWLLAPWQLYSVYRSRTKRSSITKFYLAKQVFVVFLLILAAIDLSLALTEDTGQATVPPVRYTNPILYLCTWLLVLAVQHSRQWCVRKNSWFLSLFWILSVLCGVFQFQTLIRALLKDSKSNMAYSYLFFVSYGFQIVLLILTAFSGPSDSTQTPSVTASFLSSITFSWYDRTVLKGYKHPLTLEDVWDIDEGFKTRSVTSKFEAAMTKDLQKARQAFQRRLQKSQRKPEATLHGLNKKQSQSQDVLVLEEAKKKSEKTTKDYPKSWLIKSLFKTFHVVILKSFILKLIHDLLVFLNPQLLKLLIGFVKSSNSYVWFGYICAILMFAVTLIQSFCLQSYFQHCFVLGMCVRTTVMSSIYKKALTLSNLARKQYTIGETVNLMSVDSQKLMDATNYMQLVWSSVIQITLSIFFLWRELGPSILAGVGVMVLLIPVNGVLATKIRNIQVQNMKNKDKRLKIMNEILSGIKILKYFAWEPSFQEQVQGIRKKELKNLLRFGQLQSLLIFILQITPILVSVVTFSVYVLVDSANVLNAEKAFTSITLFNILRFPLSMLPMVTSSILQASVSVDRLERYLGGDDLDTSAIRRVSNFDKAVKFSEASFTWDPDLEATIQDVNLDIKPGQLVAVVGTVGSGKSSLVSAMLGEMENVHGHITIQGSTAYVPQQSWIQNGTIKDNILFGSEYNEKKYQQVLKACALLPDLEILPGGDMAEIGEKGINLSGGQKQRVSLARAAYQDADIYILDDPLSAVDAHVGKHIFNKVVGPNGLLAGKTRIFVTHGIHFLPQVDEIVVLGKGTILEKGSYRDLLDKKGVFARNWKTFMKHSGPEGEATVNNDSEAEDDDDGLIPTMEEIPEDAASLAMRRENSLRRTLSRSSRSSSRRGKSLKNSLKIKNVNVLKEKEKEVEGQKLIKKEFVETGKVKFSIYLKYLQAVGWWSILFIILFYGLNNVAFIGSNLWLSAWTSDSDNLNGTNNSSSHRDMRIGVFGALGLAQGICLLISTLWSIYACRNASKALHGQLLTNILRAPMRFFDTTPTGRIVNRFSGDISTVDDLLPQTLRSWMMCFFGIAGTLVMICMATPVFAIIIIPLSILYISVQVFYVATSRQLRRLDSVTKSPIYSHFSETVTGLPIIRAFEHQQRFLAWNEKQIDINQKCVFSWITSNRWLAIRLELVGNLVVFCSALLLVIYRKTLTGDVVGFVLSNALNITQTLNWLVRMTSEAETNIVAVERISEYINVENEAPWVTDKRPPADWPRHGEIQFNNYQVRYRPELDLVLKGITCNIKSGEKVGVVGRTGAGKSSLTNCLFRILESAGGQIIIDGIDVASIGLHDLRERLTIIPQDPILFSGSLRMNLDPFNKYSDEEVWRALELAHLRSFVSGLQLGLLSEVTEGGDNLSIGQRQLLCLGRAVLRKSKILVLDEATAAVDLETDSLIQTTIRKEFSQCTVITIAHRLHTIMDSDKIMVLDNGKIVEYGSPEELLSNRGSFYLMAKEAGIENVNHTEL
Chain of MRP2 (Homo sapiens, UniProt Q92887) (Q92887 whole entry): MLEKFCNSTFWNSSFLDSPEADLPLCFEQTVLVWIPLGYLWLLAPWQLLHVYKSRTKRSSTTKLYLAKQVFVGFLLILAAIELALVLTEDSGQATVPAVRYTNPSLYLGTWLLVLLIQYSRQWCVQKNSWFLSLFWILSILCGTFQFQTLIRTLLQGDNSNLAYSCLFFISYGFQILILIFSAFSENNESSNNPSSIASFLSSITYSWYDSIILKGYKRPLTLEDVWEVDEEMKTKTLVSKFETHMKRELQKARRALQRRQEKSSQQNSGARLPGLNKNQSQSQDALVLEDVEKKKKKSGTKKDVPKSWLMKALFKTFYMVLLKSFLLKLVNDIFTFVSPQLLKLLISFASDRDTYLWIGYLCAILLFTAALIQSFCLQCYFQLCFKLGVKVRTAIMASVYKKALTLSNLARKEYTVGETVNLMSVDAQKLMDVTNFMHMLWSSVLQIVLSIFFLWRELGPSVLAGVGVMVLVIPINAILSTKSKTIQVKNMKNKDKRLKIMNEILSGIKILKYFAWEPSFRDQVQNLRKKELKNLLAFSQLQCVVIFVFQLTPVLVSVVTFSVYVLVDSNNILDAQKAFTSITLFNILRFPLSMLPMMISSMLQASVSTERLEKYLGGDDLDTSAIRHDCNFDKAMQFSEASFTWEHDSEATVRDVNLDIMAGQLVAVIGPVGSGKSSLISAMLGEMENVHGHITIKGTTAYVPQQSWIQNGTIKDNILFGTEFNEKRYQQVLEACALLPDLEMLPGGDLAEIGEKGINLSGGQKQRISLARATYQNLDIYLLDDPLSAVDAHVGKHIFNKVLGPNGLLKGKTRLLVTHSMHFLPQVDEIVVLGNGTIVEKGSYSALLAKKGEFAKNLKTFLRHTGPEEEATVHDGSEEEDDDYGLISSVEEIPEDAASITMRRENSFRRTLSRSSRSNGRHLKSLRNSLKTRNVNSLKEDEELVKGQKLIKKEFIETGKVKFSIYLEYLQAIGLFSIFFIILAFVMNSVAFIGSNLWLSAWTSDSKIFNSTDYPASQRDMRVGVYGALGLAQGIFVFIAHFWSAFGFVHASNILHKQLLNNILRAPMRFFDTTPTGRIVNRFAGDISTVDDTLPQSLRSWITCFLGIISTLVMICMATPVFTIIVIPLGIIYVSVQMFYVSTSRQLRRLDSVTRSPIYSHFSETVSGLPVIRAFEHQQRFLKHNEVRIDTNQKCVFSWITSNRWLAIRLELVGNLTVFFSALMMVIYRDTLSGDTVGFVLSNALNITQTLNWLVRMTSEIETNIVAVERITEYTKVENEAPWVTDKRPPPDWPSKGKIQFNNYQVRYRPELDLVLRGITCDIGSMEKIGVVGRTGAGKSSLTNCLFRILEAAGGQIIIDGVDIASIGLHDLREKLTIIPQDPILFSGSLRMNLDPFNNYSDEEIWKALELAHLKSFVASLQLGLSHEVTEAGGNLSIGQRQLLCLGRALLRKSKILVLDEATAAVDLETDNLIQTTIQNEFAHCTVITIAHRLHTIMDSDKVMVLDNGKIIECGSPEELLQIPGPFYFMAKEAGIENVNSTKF

O=C(O)c1cc(/N=N/c2ccc(S(=O)(=O)Nc3ccccn3)cc2)ccc1O [SASP]
colon histopathology finding [1]: no obvious lesions

COc1ccc(C(C)=O)c(O)c1 [Paeonol, 2’-hydroxy-4’-methoxyacetophenone]
Papp in each intestinal segment after adding Res [2]: significantly increased
Papp in each intestinal segment after adding Ver [3]: significantly increased
Caco-2 cell viability ([4]; concentration exceeds 10 μg/mL): significantly reduced
survival rate of Caco-2 cells ([4]; within 10 μg/mL, 4 hours): greater than 90%
Papp values at different concentrations [5]: no significant difference
Papp value (AP-BL) with Ver [6]: significantly increased
Papp A→B at 180 min, 2.5 μg/mL [7]: 3.25 ± 0.32 ×10⁻⁶ cm/s
Papp A→B at 180 min, 5 μg/mL [7]: 3.62 ± 0.13 ×10⁻⁶ cm/s
Papp A→B at 180 min, 10 μg/mL [7]: 3.65 ± 0.52 ×10⁻⁶ cm/s
Papp B→A at 180 min, 2.5 μg/mL [7]: 4.17 ± 0.22 ×10⁻⁶ cm/s
Papp B→A at 180 min, 5 μg/mL [7]: 5.19 ± 0.3 ×10⁻⁶ cm/s
Papp B→A at 180 min, 10 μg/mL [7]: 5.32 ± 0.67 ×10⁻⁶ cm/s
Papp in each intestinal segment after adding Indo [8]: significantly increased
Papp value (AP-BL) with Res [9]: significantly increased
cumulative release percentage (P%) [10]: 36.05 ± 2.94%
Papp value (AP-BL) with Indo [11]: significantly increased
viability at 24 h, 5 μg/mL [12]: > 80%
IL-10 level vs LPS group [13]: increased
IL-6 level vs LPS group ([13]; p < 0.05): decreased
NO level vs LPS group ([13]; p < 0.05): decreased
TNF-α level vs LPS group ([13]; p < 0.05): decreased
